# Key:
# [1] = system: Plasmodium yoelii; assay: Antimalarial activity as parasitaemia after 28 days against chloroquine-resistant Plasmodium yoelii N67 infected Swiss mice (Mus musculus) at 50 mg/kg peroral dose over 4 days; type: functional; conditions: route oral
# How it was run: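 Swiss mice (25 g, either sex, n=5) infected on day 0 with 1 × 10⁶ P. yoelii N67 chloroquine-resistant parasitized cells. Test compounds were given orally as an aqueous suspension at 50 mg/kg from day 0 to 3; vehicle controls were run alongside. Parasitaemia was counted on tail-vein thin smears on days 4, 7, 14, 21 and 28, or until death.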
# [2] = system: Plasmodium yoelii; assay: Antimalarial activity as parasitaemia after 28 days against chloroquine-resistant Plasmodium yoelii N67 infected Swiss mice (Mus musculus) at 50 mg/kg peroral dose over 7 days; type: functional; conditions: route oral
# [3] = system: Plasmodium falciparum; assay: Antimalarial effect as schizonticidal activity against chloroquine-sensitive Plasmodium falciparum 3D7 after 40 hrs; conditions: 3D7, 40 h
# [4] = Selectivity index, ratio of CC50 for african green monkey (Cercopithecus aethiops) Vero cells to IC50 for Plasmodium falciparum 3D7; type: functional
# [5] = system: Plasmodium yoelii nigeriensis; assay: Antimalarial activity at day 28 against Plasmodium yoelii nigeriensis MDR infected Swiss mice (Mus musculus) at 100 mg/kg peroral dose for 7 days; type: functional; conditions: route oral
# [6] = system: Plasmodium falciparum; assay: Antimalarial activity against chloroquine-sensitive Plasmodium falciparum 3D7 infected erythrocytes after 72 hrs by MSF assay; conditions: 3D7, 72 h
# [7] = system: Plasmodium yoelii nigeriensis; assay: Antimalarial activity as parasitaemia against Plasmodium yoelii nigeriensis MDR infected Swiss mice (Mus musculus) at 100 mg/kg peroral dose over 4 days; conditions: route oral
# [8] = system: Enterococcus faecalis; assay: Antibacterial activity against Streptococcus faecalis after 24 hrs by NCCLS method; type: functional
# How it was run: (§1)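 Bacteria grown on nutrient agar at 37 °C for 24 h, then suspended in normal saline with 0.05% Tween 20 at about […] cells/mL (0.5 McFarland). MIC by NCCLS broth microdilution in Mueller Hinton broth with twofold serial dilutions. Compounds were dissolved in DMSO at 1 mg/mL (stock). Growth, drug and blank controls were included.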
# [9] = system: Klebsiella pneumoniae; assay: Antibacterial activity against Klebsiella pneumoniae after 24 hrs by NCCLS method; type: functional; how it was run: as §1
# [10] = system: Escherichia coli; assay: Antibacterial activity against Escherichia coli after 24 hrs by NCCLS method; type: functional; how it was run: as §1
# [11] = system: Pseudomonas aeruginosa; assay: Antibacterial activity against Pseudomonas aeruginosa after 24 hrs by NCCLS method; type: functional; how it was run: as §1
# [12] = system: Plasmodium yoelii; assay: Antimalarial activity as reduced parasitaemia after 28 days against chloroquine-resistant Plasmodium yoelii N67 infected Swiss mice (Mus musculus) at 50 mg/kg peroral dose over 7 days; type: functional; design: scale not given: the % may be the effect or the level left; conditions: route oral
# [13] = system: Staphylococcus aureus; assay: Antibacterial activity against Staphylococcus aureus after 24 hrs by NCCLS method; type: functional; how it was run: as §1
# [14] = system: Plasmodium yoelii nigeriensis; assay: Antimalarial activity as reduced parasitaemia after 28 days against Plasmodium yoelii nigeriensis MDR infected Swiss mice (Mus musculus) at 100 mg/kg peroral dose over 4 days; type: functional; design: scale not given: the % may be the effect or the level left; conditions: route oral
# How it was run: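 Swiss mice of either sex (25 g) inoculated on day 0 with 1 × 10⁶ P. yoelii nigeriensis MDR parasitized cells. Groups of five mice received an aqueous suspension orally at 100 mg/kg from day 0 to day 3. Five vehicle-only mice served as controls. Parasitemia was read from tail-vein thin blood smears on days 4, 7, 14, 21 and 28, or until death.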
# [15] = system: Plasmodium yoelii nigeriensis; assay: Antimalarial activity day 28 against Plasmodium yoelii nigeriensis MDR infected Swiss mice (Mus musculus) as reduced parasitaemia at 100 mg/kg peroral dose for 7 days; type: functional; design: scale not given: the % may be the effect or the level left; conditions: route oral
compound,measurement,setting,value
Cc1cc(NC(=O)c2ccccc2Cl)c2cc(NC(=O)Nc3ccc(Br)cc3)ccc2n1,Activity,[1],1.9%
same,Activity,[2],8.8%
same,MIC,[3],2 µg/mL
Cc1cc(NC(=O)CN2CCN(C)CC2)c2cc(NC(=O)Nc3cccc(Cl)c3)ccc2n1,Selectivity Index,[4],549.7
same,Activity,[5],50%
same,MIC,[3],0.25 µg/mL
same,IC50,[6],0.013 µg/mL
same,Activity,[7],18.8%
Cc1cc(NC(=O)c2ccccc2)c2cc(NC(=O)Nc3cc(Cl)cc(Cl)c3)ccc2n1,MIC,[8],0.01 µg/mL
same,MIC,[9],0.04 µg/mL
same,MIC,[10],0.0025 µg/mL
same,MIC,[11],12.5 µg/mL
same,MIC,[3],2 µg/mL
CC(=O)c1ccc(NC(=O)Nc2ccc3nc(C)cc(NC(=O)c4ccccc4Cl)c3c2)cc1,Activity,[1],3.03%
same,Activity,[2],5.98%
same,MIC,[3],2 µg/mL
Cc1cc(NC(=O)c2ccco2)c2cc(NC(=O)Nc3ccc(Cl)cc3)ccc2n1,Selectivity Index,[4],3909.5
same,Activity,[1],2.95%
same,Activity,[2],13.2%
same,MIC,[3],0.5 µg/mL
same,IC50,[6],0.0139 µg/mL
Cc1cc(NC(=O)CN2CCCCC2)c2cc(NC(=O)Nc3ccc(Cl)c(C(F)(F)F)c3)ccc2n1,Selectivity Index,[4],76.5
same,Activity,[5],13.83%
same,MIC,[3],0.25 µg/mL
same,IC50,[6],0.0358 µg/mL
same,Activity,[7],0.27%
Cc1cc(NC(=O)c2ccccc2Cl)c2cc(NC(=O)Nc3cccc(C#N)c3)ccc2n1,Selectivity Index,[4],2401.9
same,Activity,[1],6.05%
same,Activity,[2],12.11%
same,MIC,[3],1 µg/mL
same,IC50,[6],0.0284 µg/mL
Cc1cc(NC(=O)c2cccc(Cl)c2)c2cc(NC(=O)Nc3ccc(F)c(Cl)c3)ccc2n1,Selectivity Index,[4],125.6
same,Activity,[1],3.76%
same,Activity,[2],15.5%
same,IC50,[6],0.0682 µg/mL
Cc1cc(NC(=O)CN2CCN(C)CC2)c2cc(NC(=O)Nc3ccc(Cl)c(Cl)c3)ccc2n1,Activity,[1],2.55%
same,Activity,[2],1.5%
same,Activity,[12],92.9%
same,MIC,[8],1.56 µg/mL
same,MIC,[10],1.56 µg/mL
same,MIC,[11],6.25 µg/mL
same,MIC,[13],6.25 µg/mL
same,MIC,[3],0.25 µg/mL
same,IC50,[6],0.0022 µg/mL
Cc1cc(NC(=O)c2cccc(Cl)c2)c2cc(NC(=O)Nc3ccc(Cl)cc3)ccc2n1,MIC,[8],12.5 µg/mL
same,MIC,[9],6.25 µg/mL
same,MIC,[10],12.5 µg/mL
same,MIC,[11],1.56 µg/mL
same,MIC,[13],3.12 µg/mL
same,MIC,[3],1 µg/mL
same,IC50,[6],0.0144 µg/mL
Cc1cc(NC(=O)c2ccco2)c2cc(NC(=O)Nc3cccc(C#N)c3)ccc2n1,Activity,[5],1.84%
same,Activity,[14],100%
same,Activity,[15],91.29%
same,MIC,[3],0.5 µg/mL
same,IC50,[6],0.0004 µg/mL
same,Activity,[7],0%
Cc1cc(NC(=O)CN2CCN(C)CC2)c2cc(NC(=O)Nc3ccc(Br)cc3)ccc2n1,MIC,[8],6.25 µg/mL
same,MIC,[9],6.25 µg/mL
same,MIC,[10],6.25 µg/mL
same,MIC,[11],1.56 µg/mL
same,MIC,[3],1 µg/mL
GENTAMICIN,MIC,[8],3.12 µg/mL
same,MIC,[9],25 µg/mL
same,MIC,[11],6.25 µg/mL
same,MIC,[13],6.25 µg/mL
Cc1cc(NC(=O)c2cccc(Cl)c2)c2cc(NC(=O)Nc3cccc(Cl)c3C)ccc2n1,Selectivity Index,[4],184.5
same,MIC,[3],1 µg/mL
same,IC50,[6],0.034 µg/mL
Cc1cc(NC(=O)CN2CCN(C)CC2)c2cc(NC(=O)Nc3cccc(C(F)(F)F)c3)ccc2n1,Selectivity Index,[4],2594.9
same,Activity,[1],2.5%
same,Activity,[2],21.9%
same,MIC,[3],0.25 µg/mL
same,IC50,[6],0.0008 µg/mL
CCN1CCN(CC(=O)Nc2cc(C)nc3ccc(NC(=O)Nc4cc(Cl)cc(Cl)c4)cc23)CC1,MIC,[9],6.25 µg/mL
same,MIC,[10],12.5 µg/mL
same,MIC,[13],3.12 µg/mL
same,MIC,[3],0.5 µg/mL
Cc1cc(NC(=O)c2cccc(Cl)c2)c2cc(NC(=O)Nc3cc(Cl)cc(Cl)c3)ccc2n1,Selectivity Index,[4],187.7
same,MIC,[3],2 µg/mL
same,IC50,[6],0.218 µg/mL
Cc1cc(NC(=O)c2ccccc2Cl)c2cc(NC(=O)Nc3cccc(Cl)c3)ccc2n1,Selectivity Index,[4],32.1
same,Activity,[1],4.23%
same,Activity,[2],9.77%
same,MIC,[3],0.5 µg/mL
same,IC50,[6],0.22 µg/mL
Cc1cc(NC(=O)c2ccco2)c2cc(NC(=O)Nc3ccc(C)c(Cl)c3)ccc2n1,Selectivity Index,[4],524.7
same,Activity,[1],0.61%
same,Activity,[2],21.1%
same,MIC,[3],0.5 µg/mL
same,IC50,[6],0.135 µg/mL
Cc1cc(NC(=O)CN2CCN(C)CC2)c2cc(NC(=O)Nc3cc(Cl)cc(Cl)c3)ccc2n1,Selectivity Index,[4],4404.8
same,Activity,[1],4.78%
same,Activity,[2],15.5%
same,MIC,[8],3.12 µg/mL
same,MIC,[10],1.56 µg/mL
same,MIC,[3],0.25 µg/mL
same,IC50,[6],0.0004 µg/mL
Cc1cc(NC(=O)c2ccco2)c2cc(NC(=O)Nc3ccc(Br)cc3)ccc2n1,Selectivity Index,[4],1547
same,MIC,[3],1 µg/mL
same,IC50,[6],0.0571 µg/mL
Cc1cc(NC(=O)CN2CCCCC2)c2cc(NC(=O)Nc3ccc(Cl)cc3)ccc2n1,Selectivity Index,[4],64.9
same,MIC,[3],0.5 µg/mL
same,IC50,[6],0.023 µg/mL
Cc1cc(NC(=O)c2ccccc2Cl)c2cc(NC(=O)Nc3ccc(Cl)c(Cl)c3)ccc2n1,Selectivity Index,[4],16.8
same,MIC,[3],1 µg/mL
same,IC50,[6],0.194 µg/mL
Cc1cc(NC(=O)c2ccccc2Cl)c2cc(NC(=O)Nc3ccc(C)c(Cl)c3)ccc2n1,Selectivity Index,[4],205.1
same,Activity,[1],2.15%
same,Activity,[2],5.08%
same,MIC,[3],1 µg/mL
same,IC50,[6],0.0445 µg/mL
Cc1cc(NC(=O)CN2CCN(C)CC2)c2cc(NC(=O)Nc3ccc(C)c(Cl)c3)ccc2n1,Activity,[1],1.67%
same,Activity,[2],5.15%
same,MIC,[9],12.5 µg/mL
same,MIC,[10],6.25 µg/mL
same,MIC,[11],> 50 µg/mL
same,MIC,[3],0.25 µg/mL
same,IC50,[6],0.0033 µg/mL
Cc1cc(NC(=O)CN2CCN(C)CC2)c2cc(NC(=O)Nc3ccc(Cl)c(C(F)(F)F)c3)ccc2n1,Selectivity Index,[4],53.4
same,Activity,[1],2.28%
same,Activity,[2],11%
same,MIC,[8],3.1 µg/mL
same,MIC,[9],1.56 µg/mL
same,MIC,[10],1.56 µg/mL
same,MIC,[11],12.5 µg/mL
same,MIC,[13],6.25 µg/mL
same,MIC,[3],0.5 µg/mL
same,IC50,[6],0.0182 µg/mL
CCN1CCN(CC(=O)Nc2cc(C)nc3ccc(NC(=O)Nc4ccc(Cl)c(Cl)c4)cc23)CC1,MIC,[9],12.5 µg/mL
same,MIC,[13],6.25 µg/mL
same,MIC,[3],0.5 µg/mL

# From ChEMBL document CHEMBL1139333, “Search for new pharmacophores for antimalarial activity. Part I: synthesis and antimalarial activity of new 2-methyl-6-ureido-4-quinolinamides” (Bioorg Med Chem, 2009)
